Sampled rows, rich in hits. Any-hit rate of the full collection: about 2.6%.
Yeast growth inh: chemicals that inhibit yeast BB579 growth in restrictive medium (lifespan-shortening candidates) | S. cerevisiae BB579 growth, OD615, 48 h | inhibition, % at 10 µM | 0.51% of 140,000 active | AID 804;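 active = inhibition above a set limit, 3 SD over the mean compound inhibition, cut at about 44% in these data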
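Test system: Saccharomyces cerevisiae DeaD strain BB579, replicative lifespan model yeast | Buffer or medium: Restrictive CSMM-D medium | Doses: One dose, 10 µM compound with 0.25% DMSO | Incubation: 48 h exposure, 30 °C | Detection: Culture absorbance at 615 nm | Control set: Amphotericin B at 10 µg/mL as positive control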
RAM network inh: blocks the yeast RAM network; 1.8% of 190,000 active; inhibition, % at 50 µM; S. cerevisiae dse1pr::URA3 reporter, 5-FOA growth OD615, 2 d; analog-sensitive cbk1-as2 kinase mutant strain;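 active = inhibition above a set limit, 3 SD over mean compound inhibition, cut at about 8.4% in these data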;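 also: 0% = DMSO-only wells with no growth and 100% = 10 µM 1-NA-PP1 full growth; inhibition rescues growth on 5-FOA so higher OD means more RAM inhibition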
Yeast life ext: yeast lifespan extension. S. cerevisiae growth with nicotinamide, OD615; deaD strain in restrictive glucose medium. 0.68% of 130,000 active. inhibition of the nicotinamide effect, % at 10 µM;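 active = inhibition above a set limit, placed 3 SD over the median of all compounds, cut at about 26% in these data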;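 also: 0% = nicotinamide-treated wells and 100% = cells grown without nicotinamide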
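Assay system: engineered S. cerevisiae DeaD replicative-lifespan strain, galactose-grown log-phase cells; Buffer or medium: CSMM-D glucose medium, restrictive; Probe or stimulus: nicotinamide 1.5 mM; Compound: single dose 10 µM compound, 0.25% DMSO; Schedule: 4 h preincubation then 48 h treatment at 30 °C; Technique: OD615 measurement.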
RAM efflux-def: restores 5-FOA growth of efflux-deficient yeast; shares compounds with RAM network inh; S. cerevisiae efflux-deficient reporter strain, 5-FOA growth OD615, 2 days; max inhibition, %; 1,200 tested, under 10 active; AID 1305; call rule not given here;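 also: plate controls were vehicle for no effect and reference inhibitor for full effect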
* = called active by the depositor; · = no result given.

SMILES	Yeast growth inh	RAM network inh	Yeast life ext	RAM efflux-def
CS(=O)(=O)N(CC(=O)NCCSCc1cccc(Cl)c1)c1ccc2c(c1)OCO2	-4	0	-6	·
CSc1nc(N2CCCC2)c2c(c1C#N)CC(C)(C)OC2	1	0	-7	·
CN1/C(=C\C=C2/C(=O)Oc3ccccc3C2=O)C(C)(C)c2ccccc21	-28	21*	3	10
COc1ccc(-c2[nH]ncc2CN2CCC(OCc3cccnc3)CC2)c(F)c1	·	1	·	·
O=C(COC(=O)c1cccc([N+](=O)[O-])c1)c1ccc(OCc2ccccc2)cc1	-33	6	-1	·
COc1ccc(S(=O)(=O)Nc2ccc(CC#N)cc2)cc1	-7	0	-14	·
CC(C)CNC(=O)c1c(N)n(/N=C/c2ccccn2)c2nc3ccccc3nc12	-33	15*	-8	4
O=C(O)Cc1cc(I)c(Oc2ccc(O)c(I)c2)c(I)c1	66*	17*	31*	2
CCOC(=O)c1cc(-c2ccc(F)cc2)n(CCC(=O)NC2CCN(Cc3ccccc3)CC2)c1C	·	2	·	·
O=C(NCCn1cc(SCc2ccccc2)c2ccccc21)c1ccccc1F	-28	15*	6	2
O=C(Nc1ccn(Cc2cccc3ccccc23)n1)c1cccnc1	·	12*	·	2
COc1ccc(CC(=O)NCCC(C)C)cc1S(=O)(=O)N1CCOCC1	·	-1	·	·
Cc1cccc(C)c1OCC(O)CN1CCC(CN2C(=O)c3cccc4cccc(c34)C2=O)CC1 (stereo not drawn)	-33	0	-11	·
Cc1nnc(SCC(=O)NCC(=O)Nc2ccc(F)c(F)c2F)n1Cc1ccccc1	·	0	·	·
O=c1c2ccccc2c(C=NCCc2ccccc2)c(O)n1Cc1ccccc1	-11	13*	-17	3
CCOC(=O)c1cc(C#N)c(N2CCN(c3ccc(OC)cc3)CC2)[nH]c1=O	·	0	·	·
Cc1nc(C)c(NC(=O)OC(C)C)cc1NC(=O)OC(C)C	·	1	·	·
CS(=O)(=O)ON=C1CCN(S(=O)(=O)c2ccccc2)CC1	·	0	·	·
CC1(C)CC(=O)C(CCCN2C(=O)c3ccccc3C2=O)C(=O)C1	-54	1	3	·
O=C(Oc1ccc(OC(=O)C2CCC2)cc1)C1CCC1	-10	1	-3	·
O=[N+]([O-])c1cccc(-c2cn(-c3ccccc3)c(=S)[nH]2)c1	·	3	·	·
CCOC(=O)/C(C#N)=C(C)/C=C1\Sc2ccccc2N1CC	-49	22*	0	3
COCCn1c(SCC(=O)Nc2sccc2C(N)=O)nnc1-c1ccncc1	·	1	·	·
O=C(NC(=S)N(CCO)Cc1ccccc1)c1ccc(S(=O)(=O)N2CCCC2)cc1	·	1	·	·
Cc1ccc(N=c2oc3cc(O)ccc3cc2C(N)=O)cc1	-59	27*	-2	1
SMILES	Yeast growth inh	RAM network inh	Yeast life ext	RAM efflux-def
COc1cccc(-c2nc(CS(=O)(=O)c3ccccc3)no2)c1	-6	0	-25	·
CCCCN1C(=O)/C(=C2/Sc3ccccc3N2C)S/C1=N\c1ncn[nH]1	·	4	·	·
O=C(O)CSCc1cnn(-c2ccccc2)c1-n1cccc1	-39	3	-18	·
COCCNc1nnc(SCC(=O)c2ccc3c(c2)OCO3)s1	19	3	-5	·
O=C(CSc1nnc(-c2ccncc2)n1-c1ccccc1Cl)Nc1ccc(C(=O)O)cc1	·	12*	·	3
CN1/C(=C\C(=S)NC(=O)c2ccc([N+](=O)[O-])cc2)C(C)(C)c2ccccc21	-18	6	7	·
COc1cccc(CCc2nnc(CCC(=O)N3CCN(Cc4ccccn4)CC3)o2)c1	·	0	·	·
O=C(NC(=S)N(Cc1ccccc1)Cc1ccccc1)c1ccccc1F	-32	12*	52	1
COc1ccc(OC2C(=O)N(Cc3ccc4c(c3)OCO4)C2c2cccs2)cc1 (stereo not drawn)	-36	13*	8	3
O=C(CSc1nnc(SCc2ccc(Cl)cc2)s1)c1ccc2c(c1)OCO2	-53	16*	9	2
O=C(O)C(Cc1ccccc1)N1C(=O)/C(=C/c2cccc3ccccc23)SC1=S (stereo not drawn)	-13	6	-2	·
COc1cccc(-n2c([S-])c(C(=O)Nc3ccc(C(F)(F)F)cc3)[n+]3ccccc23)c1	·	3	·	·
C=CCn1c(SCC)nc2sc3c(c2c1=O)CCc1ccccc1-3	-22	18*	0	2
COc1ccc(-c2nnc(SC(C)C(=O)NNC(=O)c3ccc(C)cc3)o2)cc1 (stereo not drawn)	-18	0	2	·
CN1CCN(c2ccc(Cl)cc2NC(=O)CCN2C(=O)c3ccccc3C2=O)CC1	·	0	·	·
CCC(=O)NC(=S)NNC(=O)c1ccc(NC(=O)c2ccccc2)cc1	·	6	·	·
COc1ccc(-n2cc(C#N)c(=O)[nH]c2=O)cc1	·	2	·	·
CCN(CC)c1nc(SCCOC(=O)Nc2ccccc2)nc(N(CC)CC)n1	-41	18*	·	8
CC(=O)/C(=C/N(C)C)C(=O)Nc1ccc(Cl)cc1Cl	·	2	·	·
COc1ccc(N2C(=O)CC(NCCNc3ccc([N+](=O)[O-])cn3)C2=O)cc1 (stereo not drawn)	-2	3	5	·
COC(=O)/C(=C/c1c[nH]c2ccccc12)NC(C)=O	-7	-1	-1	·
C#CCNC(=O)C1=C[C@@H](c2ccc(Br)cc2)C[C@@H](OCc2ccc(CO)cc2)O1	·	8	·	·
CCCCCOc1ccc(NC(=O)c2cc(SC)ccc2Cl)cc1	-30	13*	10	2
Cn1nc(C(F)(F)F)c(/C=N/OC(=O)c2ccccc2Cl)c1SCc1ccc(Cl)cc1	-36	16*	-5	3
COc1ccc(Cl)cc1N(CC(=O)NC1CC1)S(=O)(=O)c1ccc(C)c([N+](=O)[O-])c1	·	3	·	·
SMILES	Yeast growth inh	RAM network inh	Yeast life ext	RAM efflux-def
Cc1cc(OCc2nnc(SCC(=O)OC3CCCCC3)o2)ccc1Cl	-40	12*	7	2
CCOC(=O)CSc1nc2c(c(-c3ccc(C)o3)c1C#N)CCCC2	-9	4	-9	·
Cc1cc(C)nc(/N=C(\N)Nc2ccc(S(=O)(=O)Nc3nccc(C)n3)cc2)n1	·	-1	·	·
C=C(C(=O)c1ccccc1)C(c1ccccc1)C(C)C(=O)c1ccccc1 (stereo not drawn)	-7	6	11	·
Cc1ccc(C(=O)OCC(=O)c2c[nH]c3ccccc23)cc1	-23	7	0	·
O=C(Cn1nc(-c2cccc(Cl)c2)ccc1=O)Nc1ccc(C(=O)NC2CC2)cc1	·	2	·	·
COc1ccc(/C=C2\SC(=S)N(CC(=O)OCC(=O)Nc3ccc(C)cc3Cl)C2=O)cc1	·	13*	·	9
O=C(Cc1ccc(Br)cc1)N(Cc1ccccc1)c1ccccn1	·	3	·	·
O=C(COC(=O)CC(c1ccccc1)c1ccccc1)NCc1ccc(Cl)cc1	-36	13*	4	4
C/C(C/C(C)=C1/SC(=S)NC1=O)=C1\SC(=S)NC1=O	·	4	·	·
NC(=O)Cc1ccc(Nc2nnc(-c3ccc(O)cc3)c3ccccc23)cc1	-12	0	-3	·
